From publication PMC4224566 (Molecular Pharmaceutics, 2014)

Type: physicochemical
Settings: 0.5 M pH 4.0 acetate buffer, 1 mg/mL, 100 °C, analytical HPLC, LC-MS
Outline: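 Each peptide (about 0.1 mL) was heated in a sealed plastic tube, cooled, and then analysed by reversed-phase C18 analytical HPLC with UV detection. The HPLC ran at 1 mL/min: 5% acetonitrile/0.1% TFA in water/0.1% TFA for 5 min, then rising by 2%/min to 65%. Samples showing decomposition were run on a separate LC-MS. Samples with little or none were heated 30 min more and re-analysed.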

Ph-NCS-E[c(RGDfK)]2 [compound 10]
release of monomer after 10 min heating: obvious release of c(RGDfK)
